{"source": "paper PMC11310207", "about": "(Scientific Reports, 2024)", "key": {"recombinant human Nln [1]": {"molecular_target": "T1, recombinant human Nln (Homo sapiens, UniProt Q9BYT8)", "T1 sequence (Q9BYT8 38-704)": "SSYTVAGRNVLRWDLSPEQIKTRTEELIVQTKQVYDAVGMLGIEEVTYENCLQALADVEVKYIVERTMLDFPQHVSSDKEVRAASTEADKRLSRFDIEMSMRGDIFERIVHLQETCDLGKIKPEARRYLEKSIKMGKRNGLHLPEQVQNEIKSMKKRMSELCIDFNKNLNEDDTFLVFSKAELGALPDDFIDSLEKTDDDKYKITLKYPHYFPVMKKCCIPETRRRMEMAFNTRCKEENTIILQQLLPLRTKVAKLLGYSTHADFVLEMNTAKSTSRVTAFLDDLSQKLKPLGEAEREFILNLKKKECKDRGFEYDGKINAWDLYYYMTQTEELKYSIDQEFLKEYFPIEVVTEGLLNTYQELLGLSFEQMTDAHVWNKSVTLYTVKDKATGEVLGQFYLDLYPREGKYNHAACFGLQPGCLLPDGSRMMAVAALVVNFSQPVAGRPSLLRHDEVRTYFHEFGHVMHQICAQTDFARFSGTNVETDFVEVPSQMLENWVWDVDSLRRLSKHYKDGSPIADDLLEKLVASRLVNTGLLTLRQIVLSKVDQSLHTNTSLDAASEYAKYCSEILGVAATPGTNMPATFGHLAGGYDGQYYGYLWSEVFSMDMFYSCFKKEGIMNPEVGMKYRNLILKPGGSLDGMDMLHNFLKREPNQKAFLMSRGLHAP", "settings": "read-out: Ki (published value); inhibition of Nln; cited from earlier work"}, "recombinant human Nln [2]": {"molecular_target": "T1, recombinant human Nln", "test": "Competition of Dyn A peptides with quenched fluorogenic Nln substrate", "type": "biochemical", "procedure,_shortened": "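N-terminally 6xHis-tagged human Nln (Ser38–Pro704) was incubated in aCSF at 37 °C with 15 µM quenched substrate Mca-Pro-Leu-Gly-Pro-D-Lys(DNP)-OH, ± Dyn A peptide at 0.1–100 µM. Fluorescence was recorded continuously for 20 min under initial-velocity conditions (<10% substrate consumed). V0 was expressed as % of the no-peptide control and fitted to three-parameter log(inhibitor)–response to give IC50. Ki was calculated by Cheng–Prusoff (Km 8 µM). n=4, duplicates.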"}, "rNln E475A": {"molecular_target": "rNln E475A (Rattus norvegicus, UniProt P42676, E498A)", "sequence (P42676 37-704 E498A)": "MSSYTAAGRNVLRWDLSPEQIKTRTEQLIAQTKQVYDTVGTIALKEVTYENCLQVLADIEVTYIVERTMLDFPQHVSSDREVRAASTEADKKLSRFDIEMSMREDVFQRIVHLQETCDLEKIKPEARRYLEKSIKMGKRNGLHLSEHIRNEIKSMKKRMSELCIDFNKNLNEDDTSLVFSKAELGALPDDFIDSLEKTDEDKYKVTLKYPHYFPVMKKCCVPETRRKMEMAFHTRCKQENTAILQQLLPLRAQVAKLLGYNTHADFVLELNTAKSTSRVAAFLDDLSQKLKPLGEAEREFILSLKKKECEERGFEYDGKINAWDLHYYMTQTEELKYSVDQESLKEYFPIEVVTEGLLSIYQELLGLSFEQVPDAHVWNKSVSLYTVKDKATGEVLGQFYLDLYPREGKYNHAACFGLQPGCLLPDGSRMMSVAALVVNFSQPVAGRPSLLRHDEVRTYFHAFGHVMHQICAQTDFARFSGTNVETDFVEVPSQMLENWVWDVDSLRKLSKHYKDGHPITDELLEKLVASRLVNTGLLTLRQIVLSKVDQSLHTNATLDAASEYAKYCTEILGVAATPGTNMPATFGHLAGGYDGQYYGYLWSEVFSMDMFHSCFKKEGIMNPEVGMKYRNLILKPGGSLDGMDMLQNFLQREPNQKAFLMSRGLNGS", "type": "binding", "procedure,_shortened": "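Rat Nln (Met37–Ser704, E475A) with a C-terminal 6xHis tag, expressed in E. coli BL21(DE3) and purified by Ni-affinity and SEC. FAM-labelled Dyn A peptides (FAM replacing Tyr1; 18 nM final) were mixed with 0–50 µM Nln in aCSF (0.2 µM ZnSO4, pH 7.2) plus 0.01% Triton X-100. Polarization was read at 25 °C (ex 485/em 535 nm). ΔmP versus no-Nln was fitted to one-site binding with ligand depletion for KD.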"}}, "note": "Read-outs that look alike come from different tables or passages of the source. Ends that are not written are not given here. Peptide text beside a SMILES is read from it. * marks the point of attachment. 5FAM = O=C1OC2(c3ccc(O)cc3Oc3cc(O)ccc32)c2ccc(C(=O)*)cc21"}
{"molecule": "CC[C@H](C)[C@H](NC(=O)[C@H](CCCNC(=N)N)NC(=O)[C@H](CCCNC(=N)N)NC(=O)[C@H](CC(C)C)NC(=O)[C@H](Cc1ccccc1)NC(=O)CNC(=O)CNC(=O)[C@@H](N)Cc1ccc(O)cc1)C(=O)N[C@@H](CCCNC(=N)N)C(=O)N1CCC[C@H]1C(=O)N[C@@H](CCCCN)C(=O)N[C@@H](CC(C)C)C(=O)N[C@@H](CCCCN)C(=O)O", "note": "[Dyn A (1–13)]", "values": [{"measurement": "Ki", "setting": "recombinant human Nln [1]", "value": 1.19, "unit": "µM"}]}
{"molecule": "CC[C@H](C)[C@H](NC(=O)[C@H](CCCNC(=N)N)NC(=O)[C@H](CCCNC(=N)N)NC(=O)[C@H](CC(C)C)NC(=O)[C@H](Cc1ccccc1)NC(=O)CNC(=O)CNC(=O)[C@@H](N)Cc1ccc(O)cc1)C(=O)N[C@@H](CCCNC(=N)N)C(=O)N1CCC[C@H]1C(=O)N[C@@H](CCCCN)C(=O)N[C@@H](CC(C)C)C(=O)N[C@@H](CCCCN)C(=O)N[C@@H](Cc1c[nH]c2ccccc12)C(=O)N[C@@H](CC(=O)O)C(=O)N[C@@H](CC(N)=O)C(=O)N[C@@H](CCC(N)=O)C(=O)O", "note": "[Dyn A (1–17)]", "values": [{"measurement": "Ki", "setting": "recombinant human Nln [2]", "value": "~6", "unit": "µM"}]}
{"molecule": "CC[C@H](C)[C@H](NC(=O)[C@H](CCCNC(=N)N)NC(=O)[C@H](CCCNC(=N)N)NC(=O)[C@H](CC(C)C)NC(=O)[C@H](Cc1ccccc1)NC(=O)CNC(=O)CNC(=O)c1ccc2c(c1)C(=O)OC21c2ccc(O)cc2Oc2cc(O)ccc21)C(=O)N[C@@H](CCCNC(=N)N)C(=O)N1CCC[C@H]1C(=O)N[C@@H](CCCCN)C(=O)N[C@@H](CC(C)C)C(=O)N[C@@H](CCCCN)C(=O)N[C@@H](Cc1c[nH]c2ccccc12)C(=O)N[C@@H](CC(=O)O)C(=O)N[C@@H](CC(N)=O)C(=O)N[C@@H](CCC(N)=O)C(=O)O", "note": "[FAM-^2GGFLRRIRPKLKWDNQ^17]", "values": [{"measurement": "Kd", "setting": "rNln E475A", "value": 3.26, "unit": "µM"}]}
{"molecule": "CC[C@H](C)[C@H](NC(=O)[C@H](CCCNC(=N)N)NC(=O)[C@H](CCCNC(=N)N)NC(=O)[C@H](CC(C)C)NC(=O)[C@H](Cc1ccccc1)NC(=O)CNC(=O)CNC(=O)c1ccc2c(c1)C(=O)OC21c2ccc(O)cc2Oc2cc(O)ccc21)C(=O)N[C@@H](CCCNC(=N)N)C(=O)N1CCC[C@H]1C(=O)N[C@@H](CCCCN)C(=O)N[C@@H](CC(C)C)C(=O)N[C@@H](CCCCN)C(=O)O", "note": "[FAM-^2GGFLRRIRPKLK^13]", "values": [{"measurement": "Kd", "setting": "rNln E475A", "value": 4.69, "unit": "µM"}]}
{"molecule": "CC[C@H](C)[C@H](NC(=O)[C@H](CCCNC(=N)N)NC(=O)[C@H](CCCNC(=N)N)NC(=O)[C@H](CC(C)C)NC(=O)[C@H](Cc1ccccc1)NC(=O)CNC(=O)CNC(=O)c1ccc2c(c1)C(=O)OC21c2ccc(O)cc2Oc2cc(O)ccc21)C(=O)N[C@@H](CCCNC(=N)N)C(=O)N1CCC[C@H]1C(=O)O", "note": "[FAM-^2GGFLRRIRP^10] (5FAM-GGFLRRIRP-OH)", "values": [{"measurement": "Kd", "setting": "rNln E475A", "value": 8.46, "unit": "µM"}]}
{"molecule": "YGGFLRRIR [Dyn A (1–9)]", "values": [{"measurement": "Ki", "setting": "recombinant human Nln [2]", "value": "~6", "unit": "µM"}]}
